Read-outs that look alike come from different tables or passages of the source.
How the values were obtained:
HepG-2 cells [1] = assay: Mitochondrial membrane potential by JC-1 staining; format: cell-based, human; conditions: HepG-2, 30 μM, 48 hours, negative control 5.42
[2] = system: BGC803 human gastric cancer cell line; assay: MTT cytotoxicity assay, BGC803; format: cell-based; conditions: read-out: IC50 BGC803
Procedure, shortened: (§1)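 Adherent cells kept in DMEM with 10% FBS at 37 °C, 5% CO2, seeded at 5 × 10^3 cells per well and left overnight. Test compound in DMF diluted in medium (DMF final < 0.4%) for 48 h at 37 °C. MTT (5 mg mL−1) added for 4 h, formazan dissolved in DMSO, A570 read. IC50 from % inhibition versus log concentration; cisplatin run as reference.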

[3] = system: HepG-2 human hepatocellular carcinoma cell line; assay: MTT cytotoxicity assay, HepG-2; format: cell-based; conditions: read-out: IC50 HepG-2
Procedure, shortened: as §1

[4] = system: MCF-7 human breast carcinoma cell line; assay: MTT cytotoxicity assay, MCF-7; format: cell-based; conditions: read-out: IC50 MCF-7
Procedure, shortened: as §1

[5] = system: NCI-H460 large cell lung cancer cell line; assay: MTT cytotoxicity assay, NCI-H460; format: cell-based; conditions: read-out: IC50 NCI-H460
Procedure, shortened: as §1

[6] = system: SGC7901 gastric cancer cell line; assay: MTT cytotoxicity assay, SGC7901; format: cell-based; conditions: read-out: IC50 SGC7901, 48 h drug exposure
Procedure, shortened: as §1

[7] = system: SGC7901/CDDP cisplatin-resistant gastric cancer cell line; assay: MTT cytotoxicity assay, SGC7901/CDDP; format: cell-based; conditions: read-out: IC50 SGC7901/CDDP, 48 h drug exposure
Procedure, shortened: as §1

[8] = system: HUVEC human umbilical vein endothelial cell line; assay: MTT cytotoxicity assay, HUVEC; format: cell-based; conditions: read-out: IC50 HUVEC, 48 h drug exposure, normal cells
Procedure, shortened: as §1

HepG-2 cells [9] = assay: Annexin V-FITC/PI apoptosis assay by flow cytometry; format: cell-based, human; conditions: HepG-2, 50 μM, 24 hours
[10] = reported for kiteplatin; same experimental conditions; cited from earlier work
[11] = PBS, 37 °C, pH 7.0; cited from earlier work

Molecule	Red-green fluorescence ratio (FL2/FL1) (HepG-2 cells [1])	IC50 ([2]; MTT assay, 48 h drug exposure)	IC50 ([3]; MTT assay, 48 h drug exposure)	IC50 ([4]; MTT assay, 48 h drug exposure)	IC50 ([5]; MTT assay, 48 h drug exposure)	other results
N#CC(C#N)=NNc1cccc(Cl)c1 [CCCP, carbonylcyanide-m-chlorophenylhydrazone]	0.04	–	–	–	–	–
N.N.O=C([O-])C1(C(=O)[O-])CCC1.[Pt+2] [Carboplatin, carboplatin]	2.56	77.1 ± 5.35 µM	42.3 ± 2.55 µM	179 ± 10.6 µM	52.9 ± 4.98 µM	–
N.N.[Cl][Pt][Cl] [Cisplatin, cisplatin]	0.54	21.6 ± 1.35 µM	27.8 ± 2.56 µM	29.2 ± 1.38 µM	14.8 ± 1.35 µM	IC50 [6]: 9.96 ± 0.87 µM; IC50 [7]: 35.6 ± 2.55 µM; IC50 [8]: 36.9 ± 2.23 µM; apoptotic rate (early + late) (HepG-2 cells [9]): 28.79%
O=C(O)C(Cl)Cl [DCA, Dichloroacetate]	4.17	–	–	–	–	IC50 ([2]; Homo sapiens, BGC803, 48 h): > 100 µM; IC50 ([3]; Homo sapiens, HepG2, 48 h): > 100 µM; IC50 ([4]; Homo sapiens, MCF7, 48 h): > 100 µM; IC50 ([5]; Homo sapiens, NCI-H460, 48 h): > 100 µM
O=C1[O][Pt]2([NH][C@@H]3CCCC[C@H]3[NH]2)[O]C1=O [Oxaliplatin, oxaliplatin]	0.94	29.1 ± 1.65 µM	26.5 ± 2.55 µM	41.3 ± 3.43 µM	13.4 ± 1.13 µM	IC50 [6]: 13.5 ± 1.55 µM; IC50 [7]: 99.4 ± 5.23 µM; IC50 [8]: 51 ± 4.42 µM; apoptotic rate (early + late) (HepG-2 cells [9]): 21.74%
NC1CCC(N)CC1.[Cl][Pt+2][Cl] (stereo not shown) [kiteplatin]	–	–	–	–	–	half-life [10]: 60 min
ct-[Pt(NH3)2(TFA)2(CBCDA)] [ct-[Pt(NH3)2(TFA)2(CBCDA)] (5)]	–	–	–	–	–	t1/2 [11]: 142 min

— article PMC9066701 (RSC Advances, 2019)
